Source: ChEMBL document CHEMBL1127684, “Enkephalin analogs as systemically active antinociceptive agents: O- and N-alkylated derivatives of the dipeptide amide L-2,6-dimethyltyrosyl-N-(3-phenylpropyl)-D-alaninamide” (J Med Chem, 1994)
Calls of active or inactive are those of the source. No cut-off for these calls is given here.

Tests used:
[1] = system: Mus musculus; test: Effective dose administered subcutaneously in mouse writhing assay; type: functional
In short: (§1)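 Mouse phenylbenzoquinone-induced abdominal stretch (writhing) assay with subcutaneous dosing. […] 10 mg/kg was the highest dose tested.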

[2] = target: Opioid receptor (Rattus norvegicus, UniProt P33533+P34975+P33535); test: Affinity for the opioid receptor by displacement of tritiated naloxone from rat brain membranes.; type: cell membranes, Membrane
In short: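 Rat brain membranes with the cerebellum removed. Competition against [3H]naloxone as a nonselective opioid label, with the radioligand at or near its Kd. Reported as IC50 (nM).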

[3] = system: Mus musculus; test: Effective dose administered intragastricly in mouse writhing assay; type: functional; settings: po
[4] = target: T1, Delta-type opioid receptor (Rattus norvegicus, UniProt P33533); test: Displacement of [3H]DSLET from rat brain membrane delta opioid receptor
In short: (§2)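 Forebrain membranes from male Sprague-Dawley rats (150–300 g, cerebellum and hindbrain removed), washed and preincubated 1 h at 25 °C. Binding run in triplicate at 37 °C in 50 mM Tris/HCl pH 7.4, ~1 mg/mL protein, [3H]DSLET 1.0 nM, with varying compound concentrations. Nonspecific binding defined with 10 μM levorphanol. IC50 taken from log-logit plots of concentration vs percent displacement.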

[5] = target: T2, Mu-type opioid receptor (Rattus norvegicus, UniProt P33535); test: Inhibitory concentration was evaluated against mu opioid receptor by the displacement of tritiated DAMGO from rat brain membranes; type: cell membranes, Membrane
In short: as §2, with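 “[3H]DAMGO 2.0” for “[3H]DSLET 1.0”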

[6] = target: T1, Delta-type opioid receptor; test: (§3) Inhibitory concentration was evaluated against delta opioid receptor by the displacement of tritiated DSLET from rat brain membranes; type: cell membranes, Membrane; in short: as §2
[7] = target: T2, Mu-type opioid receptor; test: Affinity for mu opioid receptor was measured by displacement of tritiated DAMGO from rat brain membranes; type: cell membranes, Membrane
In short: as §2, with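 “[3H]DAMGO 2.0” for “[3H]DSLET 1.0”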

[8] = target: Kappa-type opioid receptor (Rattus norvegicus, UniProt P34975); test: Inhibitory concentration was evaluated against kappa opioid receptor by displacement of tritiated U-69593 from rat brain membranes; type: cell membranes, Membrane
[9] = system: Mus musculus; test: Effective dose administered intragastricly in mouse writhing assay; No significant inhibition at 10 mg/kg, the highest dose tested; type: functional, organism-based; parameters: dose 10 mg/kg
[10] = system: Mus musculus; test: Effective dose administered subcutaneously in mouse writhing assay; No significant inhibition at 10 mg/kg, the highest dose tested; type: functional, organism-based; parameters: dose 10 mg/kg; in short: as §1
[11] = target: T1, Delta-type opioid receptor; test: as §3; type: functional, cell membranes, Membrane; in short: as §2
[12] = system: Mus musculus; test: Effective dose administered subcutaneously in mouse writhing assay; not significant; type: functional, organism-based; in short: as §1
[13] = Mus musculus, sc, read-out: ED50

Kappa-type opioid receptor, sequence (P34975 whole entry): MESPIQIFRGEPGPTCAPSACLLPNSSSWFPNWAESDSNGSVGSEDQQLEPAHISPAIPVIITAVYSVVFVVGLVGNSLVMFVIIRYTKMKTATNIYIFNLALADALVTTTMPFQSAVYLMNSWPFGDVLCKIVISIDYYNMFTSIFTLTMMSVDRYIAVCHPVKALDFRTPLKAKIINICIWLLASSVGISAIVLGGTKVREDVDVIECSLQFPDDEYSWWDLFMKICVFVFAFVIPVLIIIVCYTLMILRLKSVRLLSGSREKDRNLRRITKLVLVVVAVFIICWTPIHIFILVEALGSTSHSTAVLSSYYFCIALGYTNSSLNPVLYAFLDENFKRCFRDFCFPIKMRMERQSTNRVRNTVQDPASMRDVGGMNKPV
T2 sequence (P33535 whole entry): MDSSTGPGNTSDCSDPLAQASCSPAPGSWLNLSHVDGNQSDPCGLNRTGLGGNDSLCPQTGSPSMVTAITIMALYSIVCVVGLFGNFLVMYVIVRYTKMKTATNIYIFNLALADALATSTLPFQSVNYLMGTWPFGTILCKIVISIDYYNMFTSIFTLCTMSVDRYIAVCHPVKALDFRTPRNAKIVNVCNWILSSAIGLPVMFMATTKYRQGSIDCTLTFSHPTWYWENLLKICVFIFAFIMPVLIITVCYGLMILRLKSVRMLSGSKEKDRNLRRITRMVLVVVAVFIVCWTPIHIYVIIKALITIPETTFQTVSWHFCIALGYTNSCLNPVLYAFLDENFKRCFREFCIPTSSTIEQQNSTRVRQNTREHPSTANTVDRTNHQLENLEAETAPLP
T1 sequence (P33533 whole entry): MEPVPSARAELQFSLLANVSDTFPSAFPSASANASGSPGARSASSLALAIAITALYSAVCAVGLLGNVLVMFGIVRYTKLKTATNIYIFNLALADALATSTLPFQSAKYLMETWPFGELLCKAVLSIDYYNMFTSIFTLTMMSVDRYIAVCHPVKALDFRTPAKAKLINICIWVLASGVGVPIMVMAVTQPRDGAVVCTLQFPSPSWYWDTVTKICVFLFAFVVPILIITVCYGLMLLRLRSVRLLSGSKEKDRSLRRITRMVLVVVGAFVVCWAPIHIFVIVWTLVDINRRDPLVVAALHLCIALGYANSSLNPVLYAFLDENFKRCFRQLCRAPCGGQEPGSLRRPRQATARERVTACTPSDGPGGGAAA

Structure (SMILES)	IC50 [2] [nM]	ED50 [3] [mg/kg]	ED50 [1, 13] [mg/kg]	IC50 [4] [nM]	IC50 [7] [nM]	ED50 [9]	ED50 [10]	further results
COc1cc(C)c(C[C@H](N)C(=O)N[C@H](C)C(=O)NCCCc2ccccc2)c(C)c1 (stereo in doubt; 20c)	420	2.7	–	–	–	–	–	ED50 [1]: 3.5 mg/kg
Cc1cc(O)cc(C)c1CC(N)C(=O)N[C@H](C)C(=O)NCCCc1ccccc1 (some centres not stated)	0.1	2	0.5	8.6	0.2	–	–	IC50 [5]: 0.13 nM; IC50 [6]: 9.57 nM; IC50 [8]: 221 nM
COc1cc(C)c(C[C@H](N)C(=O)N[C@H](C)C(=O)NCCCc2ccccc2)c(C)c1 (stereo in doubt; 20b) [listing 1 of 2 here]	50	–	–	> 1000	57	–	–	ED50 [1]: 0.7 mg/kg; IC50 [5]: 32 nM; IC50 [6]: 2090 nM; IC50 [8]: 19800 nM
CNC(Cc1c(C)cc(OCc2ccccc2)cc1C)C(=O)N[C@H](C)C(=O)NCCCc1ccccc1 (some centres not stated)	53	–	~10	–	–	inactive	–	–
Cc1cc(O)cc(C)c1C[C@H](N)C(=O)N(CC1CC1)[C@H](C)C(=O)NCCCc1ccccc1 (stereo in doubt; 18b) [listing 1 of 2 here]	–	–	–	–	–	inactive	–	–
Cc1cc(OCc2ccc(C(=O)O)cc2)cc(C)c1C[C@H](N)C(=O)N[C@H](C)C(=O)NCCCc1ccccc1	83	–	–	–	–	inactive	inactive	–
C=CCN(C(=O)C(N)Cc1c(C)cc(O)cc1C)[C@H](C)C(=O)NCCCc1ccccc1 (some centres not stated)	1.3	–	0.7	–	–	inactive	–	–
Cc1cc(O)cc(C)c1CC(N)C(=O)N(C)[C@H](C)C(=O)NCCCc1ccccc1 (some centres not stated)	0.6	1.3	1.7	–	–	–	–	–
Cc1cc(O)cc(C)c1CC(N)C(=O)N[C@H](C)C(=O)N(C)CCCc1ccccc1 (some centres not stated)	300	–	–	–	–	inactive	inactive	–
Cc1cc(O)cc(C)c1CC(C)(N)C(=O)N[C@H](C)C(=O)NCCCc1ccccc1 (some centres not stated)	150	3.7	3	64	2	–	–	IC50 [5]: 1.1 nM; IC50 [6]: 124 nM; IC50 [8]: 1380 nM
Cc1cc(O)cc(C)c1C[C@H](N)C(=O)N(C)[C@H](C)C(=O)NCCCc1ccccc1	–	3.1	0.07	4.4	0.1	–	–	IC50 [5]: 0.2 nM; IC50 [6]: 8 nM; IC50 [8]: 316 nM
Cc1cc(O)cc(C)c1C[C@H](N)C(=O)N(CC1CC1)[C@H](C)C(=O)NCCCc1ccccc1 (stereo in doubt; 18c) [listing 1 of 2 here]	–	–	–	–	–	inactive	inactive	–
Cc1cc(O)cc(C)c1C[C@H](N)C(=O)N(CC1CC1)[C@H](C)C(=O)NCCCc1ccccc1 (stereo in doubt; 18c) [listing 2 of 2 here]	–	–	–	409	23.7	–	–	–
Cc1ccccc1COc1cc(C)c(CC(N)C(=O)N[C@H](C)C(=O)NCCCc2ccccc2)c(C)c1 (some centres not stated)	–	–	–	–	–	inactive	inactive	–
Cc1cc(OCc2ccccc2)cc(C)c1C[C@H](N)C(=O)N[C@H](C)C(=O)NCCCc1ccccc1	360	2.4	1.8	55	4	–	–	IC50 [5]: 0.92 nM; IC50 [6]: 133 nM; IC50 [8]: 2520 nM
CN[C@@H](Cc1c(C)cc(O)cc1C)C(=O)N[C@H](C)C(=O)NCCCc1ccccc1	140	–	–	–	–	inactive	inactive	–
COc1cc(C)c(CC(N)C(=O)N[C@H](C)C(=O)NCCCc2ccccc2)c(C)c1 (some centres not stated)	290	2.3	4.3	–	–	–	–	–
Cc1cc(O)cc(C)c1C[C@H](N)C(=O)N(CC1CC1)[C@H](C)C(=O)NCCCc1ccccc1 (stereo in doubt; 18b) [listing 2 of 2 here]	–	–	0.5	9.4	0.4	–	–	IC50 [5]: 0.5 nM; IC50 [6]: 10 nM; IC50 [8]: 1000 nM
Cc1cc(OCc2ccccc2)cc(C)c1C[C@@H](N)C(=O)N[C@H](C)C(=O)NCCCc1ccccc1	22	12.9	2.3	–	–	–	–	IC50 [5]: 44.7 nM; IC50 [6]: 1800 nM; IC50 [8]: 17500 nM
Cc1cc(OCc2ccc(C(=O)O)cc2)cc(C)c1CC(N)C(=O)N[C@H](C)C(=O)NCCCc1ccccc1 (some centres not stated)	–	–	–	882	12.3	inactive	inactive	–
C=CCOc1cc(C)c(CC(N)C(=O)N[C@H](C)C(=O)NCCCc2ccccc2)c(C)c1 (some centres not stated)	–	14.9	12.4	600	–	–	–	–
Cc1cc(OCc2ccc(C#N)cc2)cc(C)c1CC(N)C(=O)N[C@H](C)C(=O)NCCCc1ccccc1 (some centres not stated)	17	–	–	> 1000	28.6	inactive	inactive	–
Cc1cc(OCc2ccc(F)cc2)cc(C)c1CC(N)C(=O)N[C@H](C)C(=O)NCCCc1ccccc1 (some centres not stated)	18	–	2.7	385	17.5	inactive	–	IC50 [5]: 8.73 nM; IC50 [8]: 10800 nM; IC50 [11]: 367 nM
Cc1cc(OCc2ccc(C(C)(C)C)cc2)cc(C)c1CC(N)C(=O)N[C@H](C)C(=O)NCCCc1ccccc1 (some centres not stated)	0.5	–	–	–	–	inactive	inactive	–
Cc1cc(O)cc(C)c1CC(N)C(=O)N(CC1CC1)[C@H](C)C(=O)NCCCc1ccccc1 (some centres not stated)	10	–	2.4	–	–	inactive	–	–
C=CCN(C(=O)[C@@H](N)Cc1c(C)cc(O)cc1C)[C@H](C)C(=O)NCCCc1ccccc1	280	–	–	–	–	inactive	–	ED50 [12]: inactive
CCOc1cc(C)c(CC(N)C(=O)N[C@H](C)C(=O)NCCCc2ccccc2)c(C)c1 (some centres not stated)	130	–	–	–	–	inactive	inactive	–
COc1cc(C)c(C[C@H](N)C(=O)N[C@H](C)C(=O)NCCCc2ccccc2)c(C)c1 (stereo in doubt; 20b) [listing 2 of 2 here]	–	–	–	–	–	inactive	–	–
CN[C@H](Cc1c(C)cc(O)cc1C)C(=O)N[C@H](C)C(=O)NCCCc1ccccc1	1800	–	–	–	–	inactive	inactive	–
Cc1cc(OCc2ccc([N+](=O)[O-])cc2)cc(C)c1CC(N)C(=O)N[C@H](C)C(=O)NCCCc1ccccc1 (some centres not stated)	2.9	6.8	2.3	127	3.5	–	–	–
